Experimental findings from ChEMBL document CHEMBL3098122, “Synthesis, biological activity and structure-activity relationships of new benzoic acid-based protein tyrosine phosphatase inhibitors endowed with insulinomimetic effects in mouse C2C12 skeletal muscle cells” (Eur J Med Chem, 2014) are described below.

The source made the active and inactive calls. No cut-off for these calls is given here. Where only a bound is given, the exact number is not on record here.

For data set [1], the target named is T1, Low molecular weight phosphotyrosine protein phosphatase (Homo sapiens, UniProt P24666).
T1 sequence (P24666 whole entry): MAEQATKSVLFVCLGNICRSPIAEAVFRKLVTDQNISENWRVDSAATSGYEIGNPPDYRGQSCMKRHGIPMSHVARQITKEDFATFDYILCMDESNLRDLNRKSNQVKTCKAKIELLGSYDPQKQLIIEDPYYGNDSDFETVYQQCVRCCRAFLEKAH
The experiment in a line: Inhibition of human recombinant LMW-PTP IF2 expressed in Escherichia coli TB1 using p-nitrophenylphosphate as substrate.

The species named for data set [2] is Homo sapiens. Briefly: Selectivity ratio of IC50 for human recombinant LMW-PTP IF2 to IC50 for human recombinant PTP1B.
The target of data set [3] is T2, Tyrosine-protein phosphatase non-receptor type 1 (Homo sapiens, UniProt P18031).
T2 sequence (P18031 whole entry): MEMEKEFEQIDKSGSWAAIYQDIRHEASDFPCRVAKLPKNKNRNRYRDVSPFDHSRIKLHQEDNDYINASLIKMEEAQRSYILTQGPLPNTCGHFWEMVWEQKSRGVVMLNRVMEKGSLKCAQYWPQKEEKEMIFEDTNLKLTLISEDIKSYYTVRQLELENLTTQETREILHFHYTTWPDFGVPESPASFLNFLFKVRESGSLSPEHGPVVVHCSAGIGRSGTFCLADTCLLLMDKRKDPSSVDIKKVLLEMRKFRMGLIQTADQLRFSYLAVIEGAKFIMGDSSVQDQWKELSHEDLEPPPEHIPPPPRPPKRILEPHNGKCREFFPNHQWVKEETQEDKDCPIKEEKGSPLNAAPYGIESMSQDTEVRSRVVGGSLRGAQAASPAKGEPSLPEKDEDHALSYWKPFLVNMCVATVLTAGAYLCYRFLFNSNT
The experiment in a line: Inhibition of human recombinant PTP1B expressed in Escherichia coli TB1 using p-nitrophenylphosphate as substrate.

For data set [4], the species on record is Homo sapiens. Briefly: Selectivity ratio of IC50 for TC-PTP (unknown origin) to IC50 for human recombinant PTP1B. In a few lines: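 Commercial T-cell PTP assayed on p-nitrophenylphosphate at 37 °C, pH 7.0 β,β-dimethylglutarate buffer with 1 mM EDTA and 5 mM DTT; stopped with 1 M KOH, absorbance at 400 nm; IC50 from ratio of activity with and without inhibitor versus inhibitor concentration. Ratio lines pair this with recombinant human PTP1B measured the same way.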

The species named for data set [5] is Homo sapiens. Briefly: Selectivity ratio of IC50 for human recombinant LMW-PTP IF2 to IC50 for human recombinant LMW-PTP IF1.
Data set [6] deals with T3, Tyrosine-protein phosphatase non-receptor type 2 (Homo sapiens, UniProt P17706).
T3 sequence (P17706 whole entry): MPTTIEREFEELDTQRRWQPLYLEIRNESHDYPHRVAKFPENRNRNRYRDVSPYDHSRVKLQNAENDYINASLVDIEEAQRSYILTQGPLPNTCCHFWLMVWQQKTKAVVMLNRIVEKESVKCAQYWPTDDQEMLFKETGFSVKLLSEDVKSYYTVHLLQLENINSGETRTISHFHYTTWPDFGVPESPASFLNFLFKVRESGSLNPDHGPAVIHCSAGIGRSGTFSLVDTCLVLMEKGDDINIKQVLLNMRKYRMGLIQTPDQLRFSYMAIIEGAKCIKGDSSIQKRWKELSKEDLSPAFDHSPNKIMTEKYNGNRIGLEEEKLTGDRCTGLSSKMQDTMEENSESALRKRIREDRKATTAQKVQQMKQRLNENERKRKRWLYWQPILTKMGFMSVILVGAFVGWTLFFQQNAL
The experiment in a line: Inhibition of TC-PTP (unknown origin) purchased from New England Biolabs using p-nitrophenylphosphate as substrate.

In data set [7] the target is T1, Low molecular weight phosphotyrosine protein phosphatase. The experiment in a line: Inhibition of human recombinant LMW-PTP IF1 expressed in Escherichia coli TB1 using p-nitrophenylphosphate as substrate.
The target in data set [8] is T4, Tyrosine-protein phosphatase non-receptor type 1 (Homo sapiens) (UniProt P18031).
T4 sequence (whole entry): T2 sequence (P18031 whole entry)
Briefly: Reversible inhibition of human recombinant PTP1B expressed in Escherichia coli TB1 using p-nitrophenylphosphate as substrate assessed as residual activity at 25 times IC50 after 1 hr measured after 400 fold dilution. In a few lines:
(§1)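 Reversibility: PTP1B preincubated 1 h at 37 °C with at least 25-fold […], DMSO in controls; mixture then diluted 400-fold in assay buffer and residual activity measured on p-nitrophenylphosphate; three replicates, mean ± SE.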

Data set [9] can be described thus: Cytotoxicity against mouse C2C12 cells expressing PTP1B, TC-PTP, LMW-PTP and insulin receptor assessed as cell viability after 2 hrs by MTT assay. Format: cell-based. Also on record: concentration or dose not given beside the values. The note with it: read-out: Activity. In a few lines:
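C2C12 myoblasts differentiated 4 days in DMEM with 2% horse serum, serum-starved 20 h; myotubes then given MTT (0.5 mg/ml final) for 2 h at 37 °C, lysed in DMSO, formazan read at 570 nm; three replicates relative to control.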
Background: Formazan colour is commonly taken as a measure of viable cells.

Data set [10] deals with T5, Tyrosine-protein phosphatase non-receptor type 1 (Mus musculus) (UniProt P35821).
T5 sequence (whole entry): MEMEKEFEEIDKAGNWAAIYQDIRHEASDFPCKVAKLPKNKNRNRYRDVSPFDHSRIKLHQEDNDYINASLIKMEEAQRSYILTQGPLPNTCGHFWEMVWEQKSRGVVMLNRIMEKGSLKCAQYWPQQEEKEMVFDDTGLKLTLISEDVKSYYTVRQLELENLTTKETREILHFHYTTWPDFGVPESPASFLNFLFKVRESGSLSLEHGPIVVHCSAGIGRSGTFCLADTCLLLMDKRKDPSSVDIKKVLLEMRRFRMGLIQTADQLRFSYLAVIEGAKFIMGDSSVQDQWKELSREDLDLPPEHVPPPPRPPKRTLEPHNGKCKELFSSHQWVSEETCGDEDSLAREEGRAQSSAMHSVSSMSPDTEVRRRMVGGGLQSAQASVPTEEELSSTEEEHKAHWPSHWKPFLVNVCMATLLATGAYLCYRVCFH
Briefly: Inhibition of PTP1B in mouse C2C12 cells assessed as increase of insulin receptor beta phosphorylation at 25 uM after 90 mins. Format: cell-based. An outline of the steps:
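Differentiated, 20 h serum-starved C2C12 myotubes exposed to 25 µM compound (DMSO 1.2% final) for 90 min at 37 °C, insulin 10 nM 30 min as positive control; lysates run on SDS-PAGE, Western blot for phospho-insulin receptor β with actin loading control, densitometry; three replicates, p<0.05 versus control.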

The species named for data set [11] is Homo sapiens. Briefly: Selectivity ratio of IC50 for human recombinant LMW-PTP IF1 to IC50 for human recombinant PTP1B.
The target in data set [12] is T5, Tyrosine-protein phosphatase non-receptor type 1 (Mus musculus). The experiment in a line: Inhibition of PTP1B in mouse C2C12 cells assessed as increase of 2-deoxy-D-1,2-[3H]-glucose at 25 uM after 90 mins by beta-scintillation counting. Format: cell-based. In a few lines:
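Serum-starved differentiated C2C12 myotubes treated 90 min with 25 µM compound (1.2% DMSO) or 30 min with 10 nM insulin, then 0.1 µCi 2-deoxy-D-[1,2-3H]glucose in Ringer-Hepes for 15 min at 37 °C; cold PBS wash, 0.2 M NaOH lysis, scintillation counting normalized to Bradford protein; three replicates.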

In data set [13] the target is T4, Tyrosine-protein phosphatase non-receptor type 1 (Homo sapiens). The experiment in a line: Partial reversible inhibition of human recombinant PTP1B expressed in Escherichia coli TB1 using p-nitrophenylphosphate as substrate assessed as residual activity at 25 times IC50 after 1 hr measured after 400 fold dilution. In a few lines:
as §1

The term IC50 denotes the concentration that gives 50% inhibition. As to `COc1ccc(/C=C2\SC(=O)N(Cc3ccc(C(=O)O)cc3)C2=O)cc1OCc1ccccc1`, the IC50 in data set [1] was more than 50 µM; in data set [3] it was 4 µM; in data set [6] it was 12.7 µM; in data set [7], 22.3 µM. Besides, the Ratio IC50 is more than 2 in the data set filed under Homo sapiens [2], 2 in the data set filed under Homo sapiens [4], more than 2 in the data set listed under Homo sapiens [5] and more than 2 in the data set listed under Homo sapiens [11]. Also, the Activity in [8] is 80%. Besides, the viability at 2 h in data set [9] is not below 80%. Besides, the inhibition entry in data set [10] was “Active”.
As to `COc1ccc(/C=C2\SC(=O)N(Cc3ccc(C(=O)O)cc3)C2=O)cc1OCCc1ccccc1`, the IC50 in data set [1] was more than 50 µM; in [3] it was 24.6 µM; in data set [6], 16.9 µM; in data set [7], more than 50 µM. For the same compound, in the data set listed under Homo sapiens [5], the Ratio IC50 is more than 2. The Activity in data set [8] is 80%. The viability at 2 h in data set [9] was not below 80%. Moreover, the inhibition result in data set [10] was “Active”.
Regarding `O=C(O)c1ccc(CN2C(=O)S/C(=C\c3cccc(OCCc4ccccc4)c3)C2=O)cc1`, the 50% inhibitory concentration (IC50) was more than 50 µM in [1], 9.5 µM in data set [3], 7.3 µM in [6] and 20.1 µM in [7]. For the same compound, the Ratio IC50 in the data set listed under Homo sapiens [2], in the data set filed under Homo sapiens [5] and in the data set filed under Homo sapiens [11] was more than 2 throughout. For the same compound, the Activity in [8] is 80%. Also, in data set [12], the inhibition entry is “Active”. Besides, the viability at 2 h in [9] is 60%.
On to `O=C(O)c1ccc(CN2C(=O)S/C(=C\c3ccc(OCc4ccccc4)c(F)c3)C2=O)cc1`, for which the IC50 was more than 50 µM in data set [1], 7.5 µM in data set [3], 10.8 µM in [6] and 34.3 µM in data set [7]. For the same compound, the Ratio IC50 in the data set listed under Homo sapiens [2], in the data set listed under Homo sapiens [5] and in the data set filed under Homo sapiens [11] was more than 2 throughout. Besides, the Activity in [8] came to 80%. Further, the viability at 2 h in data set [9] was not below 80%. The inhibition entry in data set [10] was “Active”.
As to `COc1cc(/C=C2\SC(=O)N(Cc3ccc(C(=O)O)cc3)C2=O)ccc1OCc1ccccc1`, the IC50 was more than 50 µM in data set [1], 4.6 µM in data set [3], 3.5 µM in data set [6] and 10.3 µM in [7]. In addition, the Ratio IC50 in the data set filed under Homo sapiens [2], in the data set filed under Homo sapiens [5] and in the data set listed under Homo sapiens [11] was more than 2 throughout. For the same compound, in [8], the Activity worked out at 80%. In [9], the viability at 2 h was not below 80%. Besides, the inhibition result in [10] was “Active”.
For `O=C(O)c1ccc(CN2C(=O)/C(=C/c3cccc(OCCc4ccccc4)c3)S/C2=N\c2ccccc2)cc1`, the IC50 turned out to be 26.8 µM in [1], 4.6 µM in data set [3], 1.9 µM in data set [6] and 10.9 µM in data set [7]. For the same compound, the Ratio IC50 in the data set listed under Homo sapiens [2], in the data set listed under Homo sapiens [5] and in the data set listed under Homo sapiens [11] was more than 2 throughout. Besides, in data set [12], the inhibition result was “inactive”. Besides, the viability at 2 h in [9] is not below 80%. The Activity in [13] is 50%.
Regarding `COc1ccc(/C=C2\S/C(=N\c3ccccc3)N(Cc3ccc(C(=O)O)cc3)C2=O)cc1OCc1ccccc1`, the IC50 in data set [1] was more than 50 µM; in [3], 3.9 µM; in [6], 4 µM; in data set [7], 9.1 µM. For the same compound, the Ratio IC50 in the data set filed under Homo sapiens [2], in the data set filed under Homo sapiens [5] and in the data set listed under Homo sapiens [11] was more than 2 each time. Moreover, the viability at 2 h in data set [9] is not below 80%. The Activity in [13] turned out to be 50%.
`COc1cc(/C=C2\S/C(=N\c3ccccc3)N(Cc3ccc(C(=O)O)cc3)C2=O)ccc1OCc1ccccc1`: the IC50 in [1] amounted to 10 µM; in data set [3], 1.6 µM; in data set [6] it was 5.1 µM; in data set [7] it was 4.5 µM. Moreover, the Ratio IC50 in the data set filed under Homo sapiens [2] was more than 2; in the data set filed under Homo sapiens [4] it was 2; in the data set listed under Homo sapiens [5] it was more than 2; in the data set listed under Homo sapiens [11], more than 2. Also, in data set [8], the Activity is 80%. Also, the inhibition result in [12] was “inactive”. Moreover, in data set [9], the viability at 2 h is not below 80%.
